Experimental data published in ChEMBL document CHEMBL4373640, “Synthesis and antitumor activity of aza-brazilan derivatives containing imidazolium salt pharmacophores” (Medchemcomm, 2019).

How the values were obtained:
[1] = Cell cycle arrest in human SMMC-7221 cells assessed as accumulation at sub-G1 phase at 2 uM after 24 hrs by propidium iodide/RNase A staining based FACSCalibur flow cytometry analysis (reference value: 4.03 +/- 0.47 %); assay type: functional
[2] = Cell cycle arrest in human SMMC-7221 cells assessed as accumulation at G2/M phase at 2 uM after 24 hrs by propidium iodide/RNase A staining based FACSCalibur flow cytometry analysis (reference value: 8.21 +/- 0.38 %); assay type: functional
[3] = Induction of apoptosis in human SMMC-7221 cells assessed as late apoptotic cells at 4 uM after 48 hrs by AnnexinV-FITC/propidium iodide staining based FACSCalibur flow cytometry analysis (reference value: 7.7 %); assay type: functional
[4] = Induction of apoptosis in human SMMC-7221 cells assessed as necrotic cells at 2 uM after 48 hrs by AnnexinV-FITC/propidium iodide staining based FACSCalibur flow cytometry analysis (reference value: 2.34 %); assay type: functional
[5] = Induction of apoptosis in human SMMC-7221 cells assessed as late apoptotic cells at 2 uM after 48 hrs by AnnexinV-FITC/propidium iodide staining based FACSCalibur flow cytometry analysis (reference value: 7.7 %); assay type: functional
BEAS-2B = assay: Cytotoxicity against human BEAS2B cells assessed as reduction in cell viability after 48 hrs by MTS assay; assay type: cell-based
Summary of the method: (§1)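 Cells (5 × 10^3 per well) were plated 12 h before treatment, then exposed continuously to compound for 48 h. MTS was added, with 1–4 h incubation at 37 °C and OD read at 490 nm. IC50 is the concentration cutting OD by 50% versus untreated cells, taken from dose–response curves. Values are the mean of three independent determinations.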

[6] = Induction of apoptosis in human SMMC-7221 cells assessed as necrotic cells at 8 uM after 48 hrs by AnnexinV-FITC/propidium iodide staining based FACSCalibur flow cytometry analysis (reference value: 2.34 %); assay type: functional
NCM460 = assay: Cytotoxicity against human NCM460 cells assessed as reduction in cell viability after 48 hrs by MTS assay; assay type: cell-based; conditions: NCM460, 48 h; summary of the method: as §1
[7] = Cell cycle arrest in human SMMC-7221 cells assessed as accumulation at S phase at 4 uM after 24 hrs by propidium iodide/RNase A staining based FACSCalibur flow cytometry analysis (reference value: 14.733 +/- 1.29 %); assay type: functional
[8] = Induction of apoptosis in human SMMC-7221 cells assessed as early apoptotic cells at 2 uM after 48 hrs by AnnexinV-FITC/propidium iodide staining based FACSCalibur flow cytometry analysis (reference value: 0.106 %); assay type: functional
[9] = Induction of apoptosis in human SMMC-7221 cells assessed as late apoptotic cells at 8 uM after 48 hrs by AnnexinV-FITC/propidium iodide staining based FACSCalibur flow cytometry analysis (reference value: 7.7 %); assay type: functional
[10] = Cell cycle arrest in human SMMC-7221 cells assessed as accumulation at sub-G1 phase at 1 uM after 24 hrs by propidium iodide/RNase A staining based FACSCalibur flow cytometry analysis (reference value: 4.03 +/- 0.47 %); assay type: functional
[11] = Induction of apoptosis in human SMMC-7221 cells assessed as viable cells at 4 uM after 48 hrs by AnnexinV-FITC/propidium iodide staining based FACSCalibur flow cytometry analysis (reference value: 89.8 %); assay type: functional; conditions: SMMC-7221, 48 h, read-out: Activity
[12] = Cell cycle arrest in human SMMC-7221 cells assessed as accumulation at S phase at 1 uM after 24 hrs by propidium iodide/RNase A staining based FACSCalibur flow cytometry analysis (reference value: 14.733 +/- 1.29 %); assay type: functional
[13] = Induction of apoptosis in human SMMC-7221 cells assessed as necrotic cells at 0.5 uM after 48 hrs by AnnexinV-FITC/propidium iodide staining based FACSCalibur flow cytometry analysis (reference value: 2.34 %); assay type: functional
[14] = Cytotoxicity against human SMMC-7221 cells assessed as reduction in cell viability after 48 hrs by MTS assay; assay type: functional, cell-based; conditions: SMMC-7221, 48 h; summary of the method: as §1
[15] = Induction of apoptosis in human SMMC-7221 cells assessed as early apoptotic cells at 4 uM after 48 hrs by AnnexinV-FITC/propidium iodide staining based FACSCalibur flow cytometry analysis (reference value: 0.106 %); assay type: functional
[16] = Induction of apoptosis in human SMMC-7221 cells assessed as viable cells at 0.5 uM after 48 hrs by AnnexinV-FITC/propidium iodide staining based FACSCalibur flow cytometry analysis (reference value: 89.8 %); assay type: functional; conditions: SMMC-7221, 48 h, read-out: Activity
SW480 = assay: Cytotoxicity against human SW480 cells assessed as reduction in cell viability after 48 hrs by MTS assay; assay type: functional, cell-based; conditions: SW480, 48 h; summary of the method: as §1
[17] = Cell cycle arrest in human SMMC-7221 cells assessed as accumulation at G2/M phase at 4 uM after 24 hrs by propidium iodide/RNase A staining based FACSCalibur flow cytometry analysis (reference value: 8.21 +/- 0.38 %); assay type: functional
A549 = assay: Cytotoxicity against human A549 cells assessed as reduction in cell viability after 48 hrs by MTS assay; assay type: functional, cell-based; conditions: A549, 48 h; summary of the method: as §1
[18] = Cell cycle arrest in human SMMC-7221 cells assessed as accumulation at G0/G1 phase at 2 uM after 24 hrs by propidium iodide/RNase A staining based FACSCalibur flow cytometry analysis (reference value: 72.17 +/- 1.0 %); assay type: functional
[19] = Induction of apoptosis in human SMMC-7221 cells assessed as viable cells at 1 uM after 48 hrs by AnnexinV-FITC/propidium iodide staining based FACSCalibur flow cytometry analysis (reference value: 89.8 %); assay type: functional; conditions: SMMC-7221, 48 h, read-out: Activity
[20] = Induction of apoptosis in human SMMC-7221 cells assessed as necrotic cells at 4 uM after 48 hrs by AnnexinV-FITC/propidium iodide staining based FACSCalibur flow cytometry analysis (reference value: 2.34 %); assay type: functional
[21] = Cell cycle arrest in human SMMC-7221 cells assessed as accumulation at sub-G1 phase at 4 uM after 24 hrs by propidium iodide/RNase A staining based FACSCalibur flow cytometry analysis (reference value: 4.03 +/- 0.47 %); assay type: functional
L02 = assay: Cytotoxicity against human LO2 cells assessed as reduction in cell viability after 48 hrs by MTS assay; assay type: cell-based; conditions: L02, 48 h; summary of the method: as §1
[22] = Cell cycle arrest in human SMMC-7221 cells assessed as accumulation at S phase at 2 uM after 24 hrs by propidium iodide/RNase A staining based FACSCalibur flow cytometry analysis (reference value: 14.733 +/- 1.29 %); assay type: functional
[23] = Induction of apoptosis in human SMMC-7221 cells assessed as early apoptotic cells at 1 uM after 48 hrs by AnnexinV-FITC/propidium iodide staining based FACSCalibur flow cytometry analysis (reference value: 0.106 %); assay type: functional
[24] = Induction of apoptosis in human SMMC-7221 cells assessed as necrotic cells at 1 uM after 48 hrs by AnnexinV-FITC/propidium iodide staining based FACSCalibur flow cytometry analysis (reference value: 2.34 %); assay type: functional
[25] = Cell cycle arrest in human SMMC-7221 cells assessed as accumulation at G0/G1 phase at 4 uM after 24 hrs by propidium iodide/RNase A staining based FACSCalibur flow cytometry analysis (reference value: 72.17 +/- 1.0 %); assay type: functional

For `COc1cccc2c1N(CCCn1c[n+](Cc3ccc(C)cc3)c3cc(C)c(C)cc31)C[C@@H]1Cc3ccc(Br)cc3[C@H]21.[Br-]`, the Activity [1] was 1.21%, the Activity [2] was 9.16% and the Activity [3] was 76.8%. The Activity [4] was 6.13%, the Activity [5] was 16% and the IC50 (BEAS-2B) was 2.09 µM. For the same compound, the Activity [6] was 13.3%, the IC50 (NCM460) was 1.97 µM and the Activity [7] was 12.76%. The Activity [8] was 0.216%, the Activity [9] was 81.4% and the Activity [10] was 1.32%. It also gave a viability at 4 µM [11] of 15.2%, an Activity [12] of 10.18% and an Activity [13] of 6.79%. The IC50 [14] was 0.52 µM, the Activity [15] was 0.919% and the viability at 0.5 µM [16] was 84.2%. It also gave an IC50 (SW480) of 0.75 µM, an Activity [17] of 5.98% and an IC50 (A549) of 1.3 µM. The Activity [18] was 80.22%, the viability at 1 µM [19] was 79.2% and the Activity [20] was 7.08%. For the same compound, the Activity [21] was 18.65%, the IC50 (L02) was 2.1 µM and the Activity [22] was 9.27%. The Activity [23] was 0.529%, the Activity [24] was 5.66% and the Activity [25] was 62.54%.
